Bioassay records as filed in PubChem BioAssay.
Sampled rows, rich in hits. Any-hit rate of the full collection: about 2%.
Arrestin-AP2 inh: human beta-arrestin and AP2 interaction inhibition | AID 504490 | actives 0.31% (n = 340,000) | FITC-arrestin peptide / GST-AP2 beads, flow cytometry; AP2 beta2 appendage carries R879A mutation | inhibition, % at 10 µM;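 active = inhibition above a set limit, near 3 SD of compounds lacking own fluorescence, cut at about 54% in these data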
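System: GST-tagged AP2 beta2-adaptin appendage (R879A) on 4 µm glutathione beads / Reagent: FITC-arrestin peptide, 50 nM / Detection: HyperCyt-sampled flow cytometry, FL1 channel, ex 488/em 535 nm / Timing: 12 min plus 1 h, RT / Buffer or medium: PBS plus Tween 20 (0.05%) and BSA (0.1%)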
NTR1 agonist: NTR1 (human) agonism; NTR1-U2OS beta-arrestin-GFP spot imaging, agonist mode; activation, % at 20 µM; actives 0.17% (n = 330,000); AID 493036;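 active = activation at or above 40% of the spot to cytoplasm intensity ratio, with at least 20 cells analyzed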
GRK2 aptamer HTS: inhibitors of human GRK2 displacing RNA aptamer; inhibition of aptamer binding, % at 10 µM; P25098; bead flow cytometry, FAM-aptamer displacement from GRK2; actives 0.59% (n = 330,000);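 active = inhibition of aptamer binding above 40%, roughly 3 SD of noise, on plates passing a quality check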;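 note: median bead fluorescence of bound FAM aptamer so fluorescent compounds give negative values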
Target sequence (P25098 whole entry, looked up): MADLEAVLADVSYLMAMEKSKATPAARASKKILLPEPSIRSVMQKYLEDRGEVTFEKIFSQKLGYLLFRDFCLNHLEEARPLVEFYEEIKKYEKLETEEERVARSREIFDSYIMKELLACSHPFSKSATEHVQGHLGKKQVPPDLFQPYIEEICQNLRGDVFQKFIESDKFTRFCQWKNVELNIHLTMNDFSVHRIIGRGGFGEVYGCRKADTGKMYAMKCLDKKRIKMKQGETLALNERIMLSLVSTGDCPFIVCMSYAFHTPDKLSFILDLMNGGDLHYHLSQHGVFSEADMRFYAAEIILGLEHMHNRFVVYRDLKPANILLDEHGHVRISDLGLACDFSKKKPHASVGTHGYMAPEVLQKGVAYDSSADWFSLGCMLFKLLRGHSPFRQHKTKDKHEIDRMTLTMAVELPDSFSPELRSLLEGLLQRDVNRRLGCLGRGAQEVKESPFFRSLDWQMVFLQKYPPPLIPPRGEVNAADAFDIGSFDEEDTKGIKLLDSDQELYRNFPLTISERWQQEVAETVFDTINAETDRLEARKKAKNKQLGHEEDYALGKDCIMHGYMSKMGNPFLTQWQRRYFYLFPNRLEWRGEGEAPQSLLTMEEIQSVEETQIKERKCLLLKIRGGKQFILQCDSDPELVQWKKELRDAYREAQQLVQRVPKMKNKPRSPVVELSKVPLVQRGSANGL
B2AR ag: agonists of human beta-2 adrenergic receptor inducing internalization; P07550; Am2.2-beta2AR cells, FAP receptor internalization, flow cytometry; response, % (no concentration beside the values); actives 0.43% (n = 340,000);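 active = response above a set limit, near 3 SD of response in nonfluorescent compounds, cut at about 42% in these data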
Hep lipid drop: modulators of hepatic lipid droplet formation. AML12 mouse hepatocytes, oleate lipid droplets, BODIPY imaging. inhibition, % at 6.5 µM. actives 0.4% (n = 240,000);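 active = lipid droplet intensity inhibited by at least 50%, with more than 500 cells counted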
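Material: mouse AML12 hepatocyte cell line, fixed after treatment; Timing: compound with oleate, overnight; Technique: high-content imaging of BODIPY-stained droplets and DAPI nuclei; Probe or stimulus: oleate, 100 µM final; Dosing: compound at 6.5 µM only.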
TAG inh: triacylglycerol accumulation inhibition. H9c2 cells, Nile Red lipid (TAG) fluorescence; cells loaded with 200 µM oleic acid. inhibition, % at 12.5 µM. actives 0.66% (n = 230,000);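 active = pattern-corrected inhibition of lipid staining of at least 50% with the nuclear-stain viability signal not falling by more than 50%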
GRK2 CP1: human GRK2 inhibition confirmation, cherry pick 1. shares compounds with GRK2 aptamer HTS. actives 4% (n = 2,000). bead-bound GRK2, FAM-aptamer displacement, flow cytometry. AID 504451. aptamer displacement, % at 10 µM;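 active = aptamer displacement above 40%, near three times the noise of non-fluorescent compounds, on plates passing quality checks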;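 note: negative values mostly reflect intrinsic compound fluorescence rather than true enhancement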
Aptamer quench: quenches fluorescent RNA aptamer, GRK2 hit artifact; shares compounds with GRK2 aptamer HTS; Fluorescent RNA aptamer beads, quenching, flow cytometry; active compounds read high; fluorescence change (kMESF span), kMESF (no concentration beside the values); 110 tested, under 10 active; AID 504521;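 active = compounds whose bead fluorescence drops by more than 37 kMESF across the dose range, marking them as dye quenchers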
FAM quench CP1: quenches fluorescent RNA aptamer, GRK2 hit artifact; shares compounds with GRK2 aptamer HTS; Carboxyfluorescein RNA aptamer on beads, flow cytometry quenching; active compounds read low; fluorescence response (% of DMSO), % at 10 µM; 2,000 tested, under 10 active; AID 504580;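 active = compounds that quench the bead-bound fluorescent RNA probe, cutting fluorescence to under half of the solvent control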;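 note: counterscreen run without GRK2 so only probe quenching by compound is measured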
GRK2 CP2: confirmation of human GRK2 inhibitors binding RNA aptamer site | shares compounds with GRK2 aptamer HTS | bead-bound GRK2, FAM-aptamer displacement, flow cytometry | inhibition of aptamer binding, % at 10 µM | 360 tested, under 10 active;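 active = inhibition of aptamer binding above 40%, about triple the noise seen with nonglowing compounds, on plates passing quality control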;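 note: negative values mostly come from compounds that fluoresce themselves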
FAM quench SP: counter-screen for GRK2 binding hits: quenchers of fluorescent RNA aptamer; shares compounds with GRK2 aptamer HTS; carboxyfluorescein RNA aptamer beads, flow cytometry quenching; active compounds read low; fluorescence response vs DMSO, % at 10 µM; 360 tested, under 10 active; AID 588494;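 active = response vs DMSO under 50%, meaning signal dropped by over half, treated as fluorescence quencher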;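 note: labelled aptamer on streptavidin beads without GRK2 as a quench counter-screen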
Each line names hits and unclear results; the compound was inactive in the other large screens (follow-up assays come after a bar, where shown).

COC(=O)Nc1ccc(S(=O)(=O)N2CCN(c3ccc(F)cc3)CC2)cc1	GRK2 aptamer HTS 50.0 | GRK2 CP1 inactive | FAM quench CP1 inactive
COc1cccc(C2(O)CCN(C(=O)C(C)C)CC2)c1	GRK2 aptamer HTS 55 | GRK2 CP1 inactive | FAM quench CP1 inactive
CCC(=O)Nc1ccc(C(=O)COC(=O)Cc2ccsc2)cc1	GRK2 aptamer HTS 48.0 (no result: Hep lipid drop) | GRK2 CP1 inactive | FAM quench CP1 inactive
COc1ccc2nc(SCC(=O)Nc3ccc4c(c3)OCCO4)[nH]c2c1	GRK2 aptamer HTS 75.0 (no result: Hep lipid drop, TAG inh) | GRK2 CP1 98.6 | Aptamer quench inactive | FAM quench CP1 inactive
CCN(CC(=O)NCc1cccs1)C(=O)c1cccc(S(=O)(=O)NC)c1	GRK2 aptamer HTS 48.0 (no result: Hep lipid drop) | GRK2 CP1 inactive | FAM quench CP1 inactive
O=C(CSc1nc2ccccc2c(=O)n1-c1ccccc1)NCc1ccco1	none (no result: Hep lipid drop)
CC(OC(=O)C1CC1)C(=O)Nc1ncc(Cl)cc1Cl (configuration not stated)	none (no result: Hep lipid drop)
CCOc1cc(N2CCOCC2)c(OCC)cc1NC(=O)c1ccc(F)c(S(=O)(=O)N2CCOCC2)c1	none (no result: GRK2 aptamer HTS, Hep lipid drop) | GRK2 CP1 inactive | FAM quench CP1 inactive
O=C(CCCCC(=O)OC1CCCCC1)OC1CCCCC1	none (no result: NTR1 agonist, GRK2 aptamer HTS, Hep lipid drop)
COc1ccc(CCNC(=O)CSc2ccc3nnc(CCNC(=O)c4ccc(C)cc4)n3n2)cc1OC	GRK2 aptamer HTS 61.0 | GRK2 CP2 inactive | FAM quench SP inactive
CC(C)(C)Cc1nnc(NS(=O)(=O)c2ccc([N+](=O)[O-])cc2)s1	GRK2 aptamer HTS 57.0 | GRK2 CP1 inactive | FAM quench CP1 inactive
CC(OCC(O)CN1CCCCC1CCO)c1ccc(Cl)cc1 (configuration not stated)	GRK2 aptamer HTS 75.0 (no result: TAG inh) | GRK2 CP1 inactive | FAM quench CP1 inactive
O=[N+]([O-])c1ccccc1OC/C(=N\O)c1ccccc1	none (no result: TAG inh)
Cc1ccc(C(=O)NC(=S)Nc2ccccc2N2CCOCC2)cc1C	none
Nc1c(C(=O)c2ccccc2)sc2c1c(=O)[nH]c(=O)n2-c1ccccc1	none (no result: TAG inh)
Cc1ccc2c(c1)-n1c(nc3ccccc3c1=O)C(Cc1ccc(O)cc1)NC2=O (configuration not stated)	none (no result: Arrestin-AP2 inh, B2AR ag, Hep lipid drop, TAG inh)
COc1ccc(-c2cccc(C3CC=CC4C3C(=O)N(Cc3ccccc3)C4c3ccc4ccccc4c3)c2)cc1 (configuration not stated)	none
O=C(Nc1cccc(-c2csc(Nc3ccccc3)n2)c1)c1cc([N+](=O)[O-])cc(C(F)(F)F)c1	none
CSc1ccc(/C=C/C(=O)c2ccc(NC(C)=O)cc2)cc1	GRK2 aptamer HTS 88.0 | GRK2 CP1 inactive | FAM quench CP1 inactive
CC(=O)Nc1cccc(NC(=O)CSc2nc(=O)n(CCCN3CCOCC3)c3c2CCC3)c1	none (no result: Hep lipid drop)
O=C(CN1C(=O)CCSc2ccc(S(=O)(=O)N3CCCC3)cc21)Nc1ccccc1Cl	none (no result: TAG inh)
CC(C)NC(=O)N(C)C[C@H]1Oc2ccc(NC(=O)c3ccncc3)cc2C(=O)N([C@H](C)CO)C[C@@H]1C	none (no result: Hep lipid drop, TAG inh)
CCOC(=O)/C=C/C(=O)OCC(=O)Nc1ccc(C)cc1	none (no result: TAG inh)
C[C@H](CO)N1C[C@H](C)[C@H](CN(C)S(=O)(=O)c2cccc(F)c2)Oc2cc(Br)ccc2S1(=O)=O	none (no result: Arrestin-AP2 inh, NTR1 agonist, GRK2 aptamer HTS, B2AR ag, Hep lipid drop)
CCN(CCCNC(=O)Cn1ncc2c([nH]c3ccc(C)cc32)c1=O)c1ccccc1	GRK2 aptamer HTS 48.0 (no result: TAG inh) | GRK2 CP1 inactive | FAM quench CP1 inactive
O=C1CC(c2ccc3c(c2)OCCO3)Oc2ccc([N+](=O)[O-])cc21 (configuration not stated)	GRK2 aptamer HTS 42 (no result: TAG inh) | GRK2 CP1 inactive | FAM quench CP1 inactive
Cc1ccc(NC(=O)c2ccc(S(=O)(=O)N3CCCC3)cc2)nc1	none (no result: Hep lipid drop)
Cc1ccc(OCCCC(=O)N(C)CC(=O)Nc2ccccc2Cl)cc1	none (no result: Hep lipid drop)
Cc1ccc(CNS(=O)(=O)NCc2ccccc2)cc1	none
C/C=C(\C)C(=O)OC1c2c(ccc3ccc(=O)oc23)OC(C)(C)C1OC(C)=O (configuration not stated)	none
CCOC(=O)/C(C(=O)Nc1ccc(Br)cc1)=C1/NC(C)(C)Cc2ccccc21	none
Cc1ccc(SC2=C(N(C)C)C(=O)c3ccccc3C2=O)cc1	none (no result: NTR1 agonist, GRK2 aptamer HTS, Hep lipid drop)
COc1ccc(CNC(=O)N2CCN(c3ccccc3OC)CC2)cc1	none (no result: TAG inh)
Cc1ccc(NC(=O)CN(C)c2ccc(S(=O)(=O)N3CCCC3)cn2)cc1	GRK2 aptamer HTS 67.0 | GRK2 CP1 inactive | FAM quench CP1 inactive
COCCOC(=O)c1[nH]c2c(c1C)C(=O)CC(c1ccc(F)cc1)C2 (configuration not stated)	none (no result: Hep lipid drop)
COc1ccc(/C=N/Nc2c(Cl)cc(Cl)cc2Cl)cc1CN1CCOCC1	none (no result: TAG inh)
COc1cc(/C=C/C(=O)c2ccc3c(c2)OCO3)cc(Cl)c1O	none (no result: Hep lipid drop, TAG inh)
CC(=O)NC(c1cccc(F)c1)c1nc(-c2ccccc2)cs1 (configuration not stated)	none (no result: Arrestin-AP2 inh, NTR1 agonist, GRK2 aptamer HTS, B2AR ag, Hep lipid drop)
CCOc1cc(N2CCOCC2)c(OCC)cc1NC(=O)c1ccc(S(C)(=O)=O)cc1	GRK2 aptamer HTS 90.0 | GRK2 CP1 inactive | FAM quench CP1 inactive
C=CCn1c(=O)c2ccccc2n2c(=S)[nH]nc12	GRK2 aptamer HTS 98.0 (no result: TAG inh) | GRK2 CP1 inactive | FAM quench CP1 inactive
CC(=O)c1ccc(S(=O)(=O)Nc2ccc(N3CCOCC3)cc2)cc1	none (no result: TAG inh)
CCOc1ccc(NS(=O)(=O)c2ccc(C(=O)N3CCN(c4ncccn4)CC3)cc2)cc1	none
